Assay results published in PubChem BioAssay AID602266 (Broad Institute, 2012).
Results filed as inconclusive are left out. Active and inactive are the calls of the source.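 The calls were made as follows: active = compounds whose fitted half-maximal inhibition dose is at most double their top valid tested dose; inconclusive = flat curve with 30 to 70% inhibition, or poor fit; inactive = the rest.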

Test system: not listed separately
Experiment: lowered Hsp90aa transcript levels after heat shock – NIH-3T3 cells, RT-qPCR, cherry-pick, orthogonal assay for HSF1 inhibitor project, dose response (AID 602266)
Conditions: NIH-3T3 HGL cells, heat shock, Hsp90aa mRNA qPCR; at 26 µM (top of the series)
How it was run: (§1)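 Assay system: NIH-3T3-derived HGL heat shock reporter cells; Schedule: overnight plating, 90-min compound pretreatment, 90-min heat shock, 1-h recovery; Signal: Two-step multiplex TaqMan RT-qPCR.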

SMILES	activity change, negative = inhibition
Cc1cccc(-n2ncc3c(N(C)C4CCCCC4)ncnc32)c1	27% (inactive)
C(=N\Nc1nc2ccccc2s1)/c1ccccn1	82.6% (inactive)
CCS(=O)(=O)N1Cc2ccccc2CC1C(=O)Nc1nc2ccccc2s1 (stereo not given)	33.2% (inactive)
CC12CCC(=O)C=C1CCC1C2C(O)CC2(C)C1CCC2(O)C(=O)CO (stereo not given)	4.01% (inactive)
CC1CCN(c2ccc(-c3cccc(NC(=O)C(F)(F)F)c3)nn2)CC1	37.6% (inactive)
CCC(=O)O[C@]1(C(=O)CCl)[C@@H](C)C[C@H]2[C@@H]3CCC4=CC(=O)C=C[C@]4(C)[C@@]3(F)[C@@H](O)C[C@@]21C	30.2% (inactive)
CC(C)Sc1nc(SCC(=O)NCc2ccco2)c2c3c(sc2n1)COC(C)(C)C3	52.6% (inactive)
CN(C(=O)OC(C)(C)C)c1ccc(-c2nc3ccccc3s2)cc1	46.6% (inactive)
O=C(CN1C(=O)c2ccccc2S1(=O)=O)c1ccc2c(c1)OCCCO2	13.4% (inactive)
O=c1c2ccccc2sc2ccc(C#CC3(O)CCCCC3)cc12	49.4% (inactive)
Cc1c(-c2nc(-c3ccc(C(C)(C)C)cc3)no2)n(C)oc1=O	18.8% (inactive)
CC(=O)OCC(=O)[C@@]12OC(C)(C)O[C@@H]1CC1C3C[C@H](F)C4=CC(=O)C=CC4(C)[C@@]3(F)C(O)CC12C (stereo not given in full)	-1.11% (inactive)
Cc1ccc(/C=N/Nc2ccc(C(=O)O)cc2)s1	32.5% (inactive)
CCOc1ccc(OCc2cccc(C(=O)N/N=C/c3cccnc3)c2)cc1	37.3% (inactive)
C[C@@H]1C[C@H]2[C@@H]3CCC4=CC(=O)C=C[C@]4(C)[C@@]3(F)[C@@H](O)C[C@]2(C)[C@@]1(O)C(=O)CO	6.93% (inactive)
CC(C)(C)c1ccc(/C=N/Nc2cccc(C(=O)O)c2)cc1	12.9% (inactive)
Cc1nc(SCC(=O)Nc2nc3ccccc3s2)c(C#N)c(C)c1C	7.25% (inactive)
COC(=O)c1ccccc1NC(=O)c1ccc(-c2ccc(Br)cc2)o1	4.07% (inactive)
O=[N+]([O-])c1nn(-c2ccc3c(c2)OCCO3)n(O)c1=Nc1ccccc1	29% (inactive)
CC1CCCN(c2ncnc3c2cnn3-c2ccc(Cl)cc2)C1 (stereo not given)	28.9% (inactive)
O=C(Nc1ccc(F)cc1F)c1cc2nc3c(c(C(F)(F)F)n2n1)CCCC3	2.56% (inactive)
C[C@]12C=CC(=O)C=C1CC[C@@H]1[C@@H]2[C@@H](O)C[C@@]2(C)[C@H]1CC[C@]2(O)C(=O)CO	4.41% (inactive)
CC(=O)[C@@]1(O)C(C)CC2C3C=C(C)C4=Cc5c(cnn5-c5ccccc5)C[C@]4(C)C3C(O)C[C@@]21C (stereo not given in full)	97.3% (inactive)
N#CCCCC#Cc1ccc2c(c1)COc1c3ccccc3nn1-2	65.7% (inactive)

Test system: NIH-3T3 HGL cells, heat shock, Hsp90aa mRNA qPCR
Experiment: as above
Conditions: not given
How it was run: as §1

SMILES	AC50 [nM]
CC1=C(C(=O)OCc2ccc3c(c2)OCO3)C(c2ccc(F)cc2)NC(=O)N1 (stereo not given)	1390
